PMC2225856 (The Journal of General Physiology, 1970)
Like-named read-outs stand apart in the source and are kept apart here. Bridge positions count the residues as written; N and C are the ends. Ends that are not written are not given here.

Experiments:
toad urinary bladder [1] = conditions: cited from earlier work; for pD2 of reference agonist: Table II, ± SEM
toad urinary bladder [2] = conditions: note added in proof; ref Chiu, P.J.S. and W.H. Sawyer. 1970; cited from earlier work
toad urinary bladder [3] = experiment: Hydroosmotic response of the toad urinary bladder; assay type: cell-based, Bufo marinus; conditions: serosal bath, concentrations as high as 2.86 X 10^-6 M
Method in brief: (§1)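 Bufo marinus, 150-250 g, both sexes, kept on moist peat moss and pithed. Bentley sac hemibladders filled with dilute Ringer were preincubated 2 h in stirred full-strength Ringer, then moved to the challenge bath. Water loss was read as sac weight loss at 30 min intervals; sacs were emptied, refilled with fresh dilute Ringer and placed in a fresh bath after each weighing.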

toad urinary bladder [4] = experiment: Noncompetitive antagonism of the hydroosmotic response; assay type: cell-based, Bufo marinus
Method in brief: as §1

[5] = calculated on the basis of earlier data, ref Eggena et al. (18)

oxytocin
pD2 of reference agonist (toad urinary bladder [1]; [5]): 8.63 | Maximal hydroosmotic response (toad urinary bladder [1]): 100%

[4-leucine]-oxytocin (CYILNCPLG; ends and bridges not checked; cysteine pairing not given here; UniProt P01178 20-28, looked up, variant Q4L)
Inhibition of the hydroosmotic action of [8-arginine]-vasopressin and [8-arginine]-vasotocin (toad urinary bladder [2]): competitively in- hibits

[8-arginine]-vasopressin (CYFQNCPRG-NH2; disulfide 1-6; UniProt P01185 20-28, looked up)
pD2 of reference agonist (toad urinary bladder [1]; [5]): 9.40

CCCCC[C@H](O)/C=C/[C@H]1[C@H](O)CC(=O)[C@@H]1CCCCCCC(=O)O [PGE1, prostaglandin E1]
Hydroosmotic activity per se (bladder permeability to water) (toad urinary bladder [3]): did not increase the bladder permeability to water | Effect on response to oxytocin-theophylline combination (toad urinary bladder [4]; 2.9 X 10^-7 M PGE1, 1 X 10^-9 M oxytocin + 4 X 10^-3 M theophylline, eight experiments): reduced by PGE1 to almost basal levels | Effect on response to cyclic AMP-theophylline combination (toad urinary bladder [4]; 2.9 X 10^-7 M PGE1, 2.5 X 10^-3 M cyclic AMP + 4 X 10^-3 M theophylline, eight experiments): only minimally | Maximal response to dibutyryl cyclic AMP in the presence of PGE1 (toad urinary bladder [4]; 2.9 X 10^-7 M PGE1, fraction of maximal response (0.80 without PGE1), ± SEM): 0.72 | Maximal response to theophylline in the presence of PGE1 (toad urinary bladder [4]; fraction of maximal response (0.78 without PGE1), ± SEM): 0.10 | Diminution in the maximal response to oxytocin in the presence of PGE1, average (toad urinary bladder [4]; fraction of maximal response, ± 0.10, considerable variation): 0.77

[5-ornithine]-oxytocin
pD2 of reference agonist (toad urinary bladder [1]; ref Havran et al. (22)): 4.92
